Legend:
Format in all cases: functional
NCI-H23 = assay: Cytotoxicity against human NCI-H23 cells assessed as cell growth at 10 uM; details: read-out: Activity
Method in brief: (§1)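 NCI-60 screen: cells grown in RPMI 1640 with 5% FBS and 2 mM L-glutamine, plated at 5000–40,000 cells/well according to doubling time, and preincubated 24 h at 37 °C, 5% CO2. The single 10 µM dose (DMSO stock) was added, then incubated 48 h. Cells were TCA-fixed and stained with 0.4% SRB, read at 515 nm, and growth % calculated against time-zero and control plates.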

LOX IMVI = assay: Cytotoxicity against human LOXIMVI cells assessed as cell growth at 10 uM; details: read-out: Activity; method in brief: as §1
SNB-75 = assay: Cytotoxicity against human SNB75 cells assessed as cell growth at 10 uM; details: read-out: Activity; method in brief: as §1
SK-OV-3 = assay: Cytotoxicity against human SKOV3 cells assessed as cell growth at 10 uM; details: read-out: Activity; method in brief: as §1
TK-10 = assay: Cytotoxicity against human TK10 cells assessed as cell growth at 10 uM; details: read-out: Activity; method in brief: as §1
SK-MEL-2 = assay: Cytotoxicity against human SK-MEL-2 cells assessed as cell growth at 10 uM; details: read-out: Activity; method in brief: as §1
OVCAR-5 = assay: Cytotoxicity against human OVCAR5 cells assessed as cell growth at 10 uM; details: read-out: Activity; method in brief: as §1
A549 = assay: Cytotoxicity against human A549 cells assessed as cell growth at 10 uM; details: read-out: Activity
Method in brief: (§2)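 Single-dose NCI-60 screen at 10 µM. Cells were grown in RPMI 1640 with 5% FBS and 2 mM L-glutamine, then treated for 48 h at 37 °C. Protein was measured by SRB staining with absorbance at 515 nm. Percentage growth was recorded, and inhibition percentage was calculated as 100 minus growth percentage.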

HCT-15 = assay: Cytotoxicity against human HCT15 cells assessed as cell growth at 10 uM; details: read-out: Activity; method in brief: as §2
NCI/ADR-RES = assay: Cytotoxicity against human NCI/ADR-RES cells assessed as cell growth at 10 uM; details: read-out: Activity; method in brief: as §1
SNB-19 = assay: Cytotoxicity against human SNB19 cells assessed as cell growth at 10 uM; details: read-out: Activity; method in brief: as §1
T47D = assay: Cytotoxicity against human T47D cells assessed as cell growth at 10 uM; details: read-out: Activity; method in brief: as §1
[1] = Cytotoxicity against human […] cells assessed as cell growth at 10 uM; details: read-out: Activity; method in brief: as §1
SR = assay: Cytotoxicity against human SR cells assessed as cell growth at 10 uM; details: read-out: Activity; method in brief: as §1
SW-620 = assay: Cytotoxicity against human SW620 cells assessed as cell growth at 10 uM; details: read-out: Activity; method in brief: as §1
M14 = assay: Cytotoxicity against human M14 cells assessed as cell growth at 10 uM; details: read-out: Activity; method in brief: as §1
NCI-H460 = assay: Cytotoxicity against human NCI-H460 cells assessed as cell growth at 10 uM; details: read-out: Activity; method in brief: as §1
SF-295 = assay: Cytotoxicity against human SF295 cells assessed as cell growth at 10 uM; details: read-out: Activity; method in brief: as §1
[2] = Cytotoxicity against human Hs 578T cells assessed as cell growth at 10 uM; details: read-out: Activity; method in brief: as §2
U-251 = assay: Cytotoxicity against human U251 cells assessed as cell growth at 10 uM; details: read-out: Activity; method in brief: as §1
UO-31 = assay: Cytotoxicity against human UO31 cells assessed as cell growth at 10 uM; details: read-out: Activity; method in brief: as §1
OVCAR-3 = assay: Cytotoxicity against human OVCAR-3 cells assessed as cell growth at 10 uM; details: read-out: Activity; method in brief: as §1
COLO 205 = assay: Cytotoxicity against human COLO205 cells assessed as cell growth at 10 uM; details: read-out: Activity; method in brief: as §2
IGROV-1 = assay: Cytotoxicity against human IGROV1 cells assessed as cell growth at 10 uM; details: read-out: Activity; method in brief: as §2
NCI-H322M = assay: Cytotoxicity against human NCI-H322M cells assessed as cell growth at 10 uM; details: read-out: Activity; method in brief: as §1
MOLT-4 = assay: Cytotoxicity against human MOLT4 cells assessed as cell growth at 10 uM; details: read-out: Activity; method in brief: as §1
EKVX = assay: Cytotoxicity against human EKVX cells assessed as cell growth at 10 uM; details: read-out: Activity; method in brief: as §2
K562 = assay: Cytotoxicity against human K562 cells assessed as cell growth at 10 uM; details: read-out: Activity; method in brief: as §2
HL-60(TB) = assay: Cytotoxicity against human HL-60(TB) cells assessed as cell growth at 10 uM; details: read-out: Activity
Method in brief: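 NCI 60-cell panel screen at a single concentration of 10 µM. Cells are grown in RPMI 1640 with 5% FBS and 2 mM L-glutamine and read by SRB protein staining at 515 nm. Percent growth is measured relative to time-zero and untreated controls; inhibition % is 100 minus growth %.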

Malme-3M = assay: Cytotoxicity against human MALME-3M cells assessed as cell growth at 10 uM; details: read-out: Activity; method in brief: as §1
DU-145 = assay: Cytotoxicity against human DU145 cells assessed as cell growth at 10 uM; details: read-out: Activity; method in brief: as §2
BT-549 = assay: Cytotoxicity against human BT549 cells assessed as cell growth at 10 uM; details: read-out: Activity; method in brief: as §2
CAKI-1 = assay: Cytotoxicity against human Caki1 cells assessed as cell growth at 10 uM; details: read-out: Activity; method in brief: as §2
HT-29 = assay: Cytotoxicity against human HT-29 cells assessed as cell growth at 10 uM; details: read-out: Activity; method in brief: as §2
SF-539 = assay: Cytotoxicity against human SF539 cells assessed as cell growth at 10 uM; details: read-out: Activity; method in brief: as §1
MCF7 = assay: Cytotoxicity against human MCF7 cells assessed as cell growth at 10 uM; details: read-out: Activity; method in brief: as §1
A498 = assay: Cytotoxicity against human A498 cells assessed as cell growth at 10 uM; details: read-out: Activity; method in brief: as §2
CCRF-CEM = assay: Cytotoxicity against human CCRF-CEM cells assessed as cell growth at 10 uM; details: read-out: Activity; method in brief: as §2
HOP-92 = assay: Cytotoxicity against human HOP92 cells assessed as cell growth at 10 uM; details: read-out: Activity; method in brief: as §2
NCI-H226 = assay: Cytotoxicity against human NCI-H226 cells assessed as cell growth at 10 uM; details: read-out: Activity; method in brief: as §1
SF-268 = assay: Cytotoxicity against human SF268 cells assessed as cell growth at 10 uM; details: read-out: Activity; method in brief: as §1
HOP-62 = assay: Cytotoxicity against human HOP62 cells assessed as cell growth at 10 uM; details: read-out: Activity; method in brief: as §2
ACHN = assay: Cytotoxicity against human ACHN cells assessed as cell growth at 10 uM; details: read-out: Activity; method in brief: as §2
HCC 2998 = assay: Cytotoxicity against human HCC2998 cells assessed as cell growth at 10 uM; details: read-out: Activity; method in brief: as §2
MDA-MB-435 = assay: Cytotoxicity against human MDA-MB-435 cells assessed as cell growth at 10 uM; details: read-out: Activity; method in brief: as §1
KM12 = assay: Cytotoxicity against human KM12 cells assessed as cell growth at 10 uM; details: read-out: Activity; method in brief: as §1
OVCAR-8 = assay: Cytotoxicity against human OVCAR8 cells assessed as cell growth at 10 uM; details: read-out: Activity; method in brief: as §1
786-0 = assay: Cytotoxicity against human 786-0 cells assessed as cell growth at 10 uM; details: read-out: Activity; method in brief: as §2
UACC-62 = assay: Cytotoxicity against human UACC62 cells assessed as cell growth at 10 uM; details: read-out: Activity; method in brief: as §1
HCT-116 = assay: Cytotoxicity against human HCT116 cells assessed as cell growth at 10 uM; details: read-out: Activity; method in brief: as §2
[3] = Growth inhibition of human NCI60 cells at 10 uM after 48 hrs by sulforhodamine B assay relative to control; details: NCI60, 48 h, read-out: GI
Method in brief: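 Single-dose NCI screen at 10 µM across the 60-line panel, 48 h exposure at 37 °C after a 24 h preincubation. Adherent cells were fixed with cold TCA and stained with 0.4% SRB, and absorbance was read at 515 nm. Inhibition % was taken as 100 minus growth %, and the mean across all lines was reported.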

SK-MEL-5 = assay: Cytotoxicity against human SK-MEL-5 cells assessed as cell growth at 10 uM; details: read-out: Activity; method in brief: as §1
PC-3 = assay: Cytotoxicity against human PC3 cells assessed as cell growth at 10 uM; details: read-out: Activity; method in brief: as §1
MDA-MB-231 = assay: Cytotoxicity against human MDA-MB-231 cells assessed as cell growth at 10 uM; details: read-out: Activity; method in brief: as §1
UACC-257 = assay: Cytotoxicity against human UACC257 cells assessed as cell growth at 10 uM; details: read-out: Activity; method in brief: as §1
SN12C = assay: Cytotoxicity against human SN12C cells assessed as cell growth at 10 uM; details: read-out: Activity; method in brief: as §1
OVCAR-4 = assay: Cytotoxicity against human OVCAR4 cells assessed as cell growth at 10 uM; details: read-out: Activity; method in brief: as §1
RXF 393 = assay: Cytotoxicity against human RXF393 cells assessed as cell growth at 10 uM; details: read-out: Activity; method in brief: as §1
SK-MEL-28 = assay: Cytotoxicity against human SK-MEL-28 cells assessed as cell growth at 10 uM; details: read-out: Activity; method in brief: as §1
NCI-H522 = assay: Cytotoxicity against human NCI-H522 cells assessed as cell growth at 10 uM; details: read-out: Activity; method in brief: as §1
MDA-MB-468 = assay: Cytotoxicity against human MDA-MB-468 cells assessed as cell growth at 10 uM; details: read-out: Activity; method in brief: as §1

COc1cc(C)cc(-c2nn(CC#N)cc2-c2ccnc(-c3ccc(Oc4ccccc4)cc3)c2)c1
growth at 10 µM (NCI-H23): 88.3% | growth at 10 µM (LOX IMVI): 98% | growth at 10 µM (SNB-75): 74.4% | growth at 10 µM (SK-OV-3): 95.4% | growth at 10 µM (TK-10): 88.6% | growth at 10 µM (SK-MEL-2): 85.2% | growth at 10 µM (OVCAR-5): 90.2% | growth at 10 µM (A549): 85.8% | growth at 10 µM (HCT-15): 71% | growth at 10 µM (NCI/ADR-RES): 80.3% | growth at 10 µM (SNB-19): 88.5% | growth at 10 µM (T47D): 20.1% | growth at 10 µM [1]: 83% | growth at 10 µM (SR): 95.8% | growth at 10 µM (SW-620): 98.6% | growth at 10 µM (M14): 102% | growth at 10 µM (NCI-H460): 106% | growth at 10 µM (SF-295): 95.1% | growth at 10 µM [2]: 94.3% | growth at 10 µM (U-251): 88.4% | growth at 10 µM (UO-31): 84.8% | growth at 10 µM (OVCAR-3): 109% | growth at 10 µM (COLO 205): 98.6% | growth at 10 µM (IGROV-1): 94.9% | growth at 10 µM (NCI-H322M): 96.3% | growth at 10 µM (MOLT-4): 73.7% | growth at 10 µM (EKVX): 98.2% | growth at 10 µM (K562): 88% | growth at 10 µM (HL-60(TB)): 91.2% | growth at 10 µM (Malme-3M): 112% | growth at 10 µM (DU-145): 105% | growth at 10 µM (BT-549): 96.3% | growth at 10 µM (CAKI-1): 78.7% | growth at 10 µM (HT-29): 73.9% | growth at 10 µM (SF-539): 95.3% | growth at 10 µM (MCF7): 72.1% | growth at 10 µM (A498): 85.3% | growth at 10 µM (CCRF-CEM): 91.3% | growth at 10 µM (HOP-92): 85.5% | growth at 10 µM (NCI-H226): 66.5% | growth at 10 µM (SF-268): 96.9% | growth at 10 µM (HOP-62): 96.1% | growth at 10 µM (ACHN): 85.4% | growth at 10 µM (HCC 2998): 93.9% | growth at 10 µM (MDA-MB-435): 98.1% | growth at 10 µM (KM12): 100% | growth at 10 µM (OVCAR-8): 84.4% | growth at 10 µM (786-0): 95% | growth at 10 µM (UACC-62): 65.8% | growth at 10 µM (HCT-116): 81.8% | inhibition of growth at 10 µM [3]: 13.5% | growth at 10 µM (SK-MEL-5): 53.8% | growth at 10 µM (PC-3): 91.9% | growth at 10 µM (MDA-MB-231): 88.6% | growth at 10 µM (UACC-257): 91.6% | growth at 10 µM (SN12C): 84.8% | growth at 10 µM (OVCAR-4): 82.9% | growth at 10 µM (RXF 393): 64.2% | growth at 10 µM (SK-MEL-28): 104% | growth at 10 µM (NCI-H522): 72.5% | growth at 10 µM (MDA-MB-468): 23.6%
